Columns and labels:
Mu-type opioid receptor [1] = target: T1, Mu-type opioid receptor (Homo sapiens, UniProt P35372); test: Displacement of [125I]IOXY from human recombinant mu opioid receptor expressed in CHO cells; assay type: cell-based
Outline: (§1)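 Radioligand displacement run in CHO cells stably transfected to express the μ-, δ- or κ-opioid receptor, each receptor in its own line. The method follows the authors' earlier procedure. Each value comes from n=3 determinations.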

[2] = target: Delta-type opioid receptor (Homo sapiens, UniProt P41143); test: Displacement of [125I]IOXY from human recombinant delta opioid receptor expressed in CHO cells; assay type: cell-based; outline: as §1
Chain of Delta-type opioid receptor (P41143 whole entry): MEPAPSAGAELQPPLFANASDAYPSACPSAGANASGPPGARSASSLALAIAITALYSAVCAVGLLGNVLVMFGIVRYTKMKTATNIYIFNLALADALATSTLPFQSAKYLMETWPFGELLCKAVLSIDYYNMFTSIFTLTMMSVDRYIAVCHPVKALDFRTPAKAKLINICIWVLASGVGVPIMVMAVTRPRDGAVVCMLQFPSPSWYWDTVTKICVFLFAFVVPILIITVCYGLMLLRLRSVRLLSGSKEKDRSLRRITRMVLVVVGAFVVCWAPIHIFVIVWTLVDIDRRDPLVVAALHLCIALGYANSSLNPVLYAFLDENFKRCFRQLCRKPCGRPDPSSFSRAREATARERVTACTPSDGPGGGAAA

[3] = target: Kappa-type opioid receptor (Homo sapiens, UniProt P41145); test: Displacement of [125I]IOXY from human recombinant kappa opioid receptor expressed in CHO cells; assay type: cell-based; outline: as §1
Chain of Kappa-type opioid receptor (P41145 whole entry): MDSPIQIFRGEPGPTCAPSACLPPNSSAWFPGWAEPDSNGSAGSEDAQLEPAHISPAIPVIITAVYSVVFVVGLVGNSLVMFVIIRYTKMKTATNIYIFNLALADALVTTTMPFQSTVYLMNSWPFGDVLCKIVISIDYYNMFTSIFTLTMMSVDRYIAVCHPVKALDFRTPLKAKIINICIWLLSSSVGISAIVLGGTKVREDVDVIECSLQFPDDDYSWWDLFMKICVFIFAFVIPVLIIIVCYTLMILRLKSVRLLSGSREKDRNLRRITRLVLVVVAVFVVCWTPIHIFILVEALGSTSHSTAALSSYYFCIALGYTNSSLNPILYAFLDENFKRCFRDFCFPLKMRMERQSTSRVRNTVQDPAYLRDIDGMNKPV

Mu-type opioid receptor [4] = target: T1, Mu-type opioid receptor; test: Binding affinity to mu opioid receptor

T1 sequence (P35372 whole entry): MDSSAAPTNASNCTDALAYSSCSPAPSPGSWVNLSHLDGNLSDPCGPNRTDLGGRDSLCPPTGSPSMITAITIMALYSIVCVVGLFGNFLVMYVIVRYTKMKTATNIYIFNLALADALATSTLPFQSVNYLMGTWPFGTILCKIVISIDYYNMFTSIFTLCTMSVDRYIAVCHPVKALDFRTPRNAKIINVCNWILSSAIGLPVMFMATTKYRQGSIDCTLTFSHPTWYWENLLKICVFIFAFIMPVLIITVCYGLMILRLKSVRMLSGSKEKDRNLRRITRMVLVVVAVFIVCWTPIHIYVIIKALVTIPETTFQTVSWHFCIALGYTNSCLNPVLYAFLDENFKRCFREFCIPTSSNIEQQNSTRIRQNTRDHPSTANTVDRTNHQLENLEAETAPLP

SMILES	Ki (Mu-type opioid receptor [1]) [nM]	Ki [2] [nM]	Ki [3] [nM]	Ki (Mu-type opioid receptor [4]) [nM]
Oc1ccc2c(c1)[C@]13CCC[C@H](C1)N(CCc1ccccc1)C[C@@H]3O2 (relative stereo)	1220	2530	560	
Oc1cccc2c1O[C@@H]1[C@@H]3CCC[C@]21CCN3CCc1ccccc1				7

From ChEMBL document CHEMBL1151739, “Probes for narcotic receptor mediated phenomena. 37. Synthesis and opioid binding affinity of the final pair of oxide-bridged phenylmorphans, the ortho- and para-b-isomers and their N-phenethyl analogues, and the synthesis of the N-phenethyl analogues of the ortho- and para-d-isomers” (J Med Chem, 2008)
